Measurements reported in ChEMBL document CHEMBL1145082 (J Med Chem, 2003).
pIC50: −log10 of the molar value. Values belong to the molecule of their own block, whether it stands above or below them.

What was measured:
[1] = Inhibition of Casein Kinase I; design: species or system Rattus norvegicus
How it was run: (§1)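 Reaction started with 30–150 ng kinase, run 1 h at 30 °C. Peptides captured on streptavidin plates and counted. IC50 from 6–10 concentrations; ≥3 experiments in duplicate; ± SEM.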

[2] = target: CaM kinase II (Homo sapiens, UniProt Q13557+Q13555+Q13554+Q9UQM7); assay: Inhibition of Calcium/calmodulin-dependent protein kinase II; type: protein assay, Rattus norvegicus
[3] = target: Cyclin-dependent kinase 1 (Homo sapiens, UniProt P06493); assay: Inhibition of Cyclin-dependent kinase 1; how it was run: as §1
[4] = target: Cyclin-dependent kinase 2 (Homo sapiens, UniProt P24941); assay: Inhibition of Cyclin-dependent kinase 2 (CDK2); how it was run: as §1
[5] = target: Protein kinase C gamma type (Homo sapiens, UniProt P05129); assay: Inhibition of Protein kinase C gamma (PKC-gamma)
How it was run: (§2)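 Recombinant human PKCα, PKCγ or PKCβII (5–10 mU) phosphorylating histone H1 (0.1 mg/mL) with 33P-ATP, total ATP 10 µM. Buffer 50 mM Hepes pH 7.4 with Triton X-100, CaCl2, Mg acetate, phosphatidylserine and diacylglycerol. Run 40 min at room temperature, stopped with phosphoric acid, then P30 filter counting. IC50 from 6–10 concentrations; ≥3 experiments in duplicate; ± SEM.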

[6] = target: Protein kinase C alpha type (Homo sapiens, UniProt P17252); assay: Inhibition of Protein kinase C alpha
How it was run: as §2, with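 “counting.” for “counting. IC50 from 6–10 concentrations; ≥3 experiments in duplicate; ± SEM.”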

[7] = target: Protein kinase C beta type (Homo sapiens, UniProt P05771); assay: Inhibition of Protein kinase C beta 2
How it was run: as §2, with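 “counting.” for “counting. IC50 from 6–10 concentrations; ≥3 experiments in duplicate; ± SEM.”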

[8] = Inhibitory activity against Protein kinase A was determined
[9] = target: Protein kinase C theta type (Homo sapiens, UniProt Q04759); assay: Inhibition of Protein kinase C theta
How it was run: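 Recombinant human PKCθ (5–10 mU) with histone H1 (0.1 mg/mL) and 33P-ATP, total ATP 10 µM, in 8 mM MOPS pH 7.0, 0.2 mM EDTA, 10 mM Mg acetate. Run 40 min at room temperature, stopped with phosphoric acid, then P30 filter counting. IC50 from 6–10 concentrations; ≥3 experiments in duplicate; ± SEM.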

[10] = Inhibition of Vascular endothelial growth factor receptor 2; design: species or system Homo sapiens; how it was run: as §1
[11] = target: Glycogen synthase kinase-3 beta (Homo sapiens) (UniProt P49841); assay: Inhibition of Glycogen synthase kinase-3beta (GSK3-beta) at 1 uM; settings: Oryctolagus cuniculus
Sequence of Glycogen synthase kinase-3 beta (Homo sapiens) (P49841 whole entry, looked up): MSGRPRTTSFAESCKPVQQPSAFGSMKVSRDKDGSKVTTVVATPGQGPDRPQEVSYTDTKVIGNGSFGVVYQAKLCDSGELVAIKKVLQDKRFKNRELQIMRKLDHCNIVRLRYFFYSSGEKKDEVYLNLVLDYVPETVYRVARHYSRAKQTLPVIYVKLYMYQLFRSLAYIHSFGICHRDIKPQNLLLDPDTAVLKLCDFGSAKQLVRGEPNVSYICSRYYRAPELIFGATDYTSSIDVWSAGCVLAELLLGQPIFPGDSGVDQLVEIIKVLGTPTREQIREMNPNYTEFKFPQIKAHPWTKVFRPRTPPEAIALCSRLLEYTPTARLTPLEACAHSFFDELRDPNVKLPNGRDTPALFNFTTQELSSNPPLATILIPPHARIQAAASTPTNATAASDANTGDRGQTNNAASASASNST

Sequence of Cyclin-dependent kinase 1 (P06493 whole entry): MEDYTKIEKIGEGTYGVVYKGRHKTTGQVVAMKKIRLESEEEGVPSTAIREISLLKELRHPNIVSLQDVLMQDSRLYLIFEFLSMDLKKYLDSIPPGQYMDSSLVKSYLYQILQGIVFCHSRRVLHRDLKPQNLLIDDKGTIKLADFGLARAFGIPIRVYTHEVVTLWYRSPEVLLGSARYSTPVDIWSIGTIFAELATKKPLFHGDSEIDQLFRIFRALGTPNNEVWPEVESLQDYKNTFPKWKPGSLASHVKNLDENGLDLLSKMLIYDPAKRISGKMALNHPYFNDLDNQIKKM
Sequence of Protein kinase C beta type (P05771 whole entry): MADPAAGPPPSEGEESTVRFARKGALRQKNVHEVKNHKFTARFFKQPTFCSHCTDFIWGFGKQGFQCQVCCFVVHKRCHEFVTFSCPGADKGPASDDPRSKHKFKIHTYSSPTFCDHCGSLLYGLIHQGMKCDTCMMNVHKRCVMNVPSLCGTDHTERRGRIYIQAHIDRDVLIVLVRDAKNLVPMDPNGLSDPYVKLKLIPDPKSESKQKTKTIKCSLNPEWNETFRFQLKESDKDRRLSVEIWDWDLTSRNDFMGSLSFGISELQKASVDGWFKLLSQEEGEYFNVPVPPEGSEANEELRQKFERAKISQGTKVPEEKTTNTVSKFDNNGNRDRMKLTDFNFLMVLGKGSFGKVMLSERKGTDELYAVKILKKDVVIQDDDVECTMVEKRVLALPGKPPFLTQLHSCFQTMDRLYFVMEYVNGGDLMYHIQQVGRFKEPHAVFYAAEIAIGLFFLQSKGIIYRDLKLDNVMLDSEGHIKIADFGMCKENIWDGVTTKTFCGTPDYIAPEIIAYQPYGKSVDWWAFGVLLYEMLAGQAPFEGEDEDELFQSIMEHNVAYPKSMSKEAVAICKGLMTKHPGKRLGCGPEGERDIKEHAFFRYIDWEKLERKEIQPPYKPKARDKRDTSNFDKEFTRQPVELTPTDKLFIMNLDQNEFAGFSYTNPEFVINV
Sequence of Protein kinase C theta type (Q04759 whole entry): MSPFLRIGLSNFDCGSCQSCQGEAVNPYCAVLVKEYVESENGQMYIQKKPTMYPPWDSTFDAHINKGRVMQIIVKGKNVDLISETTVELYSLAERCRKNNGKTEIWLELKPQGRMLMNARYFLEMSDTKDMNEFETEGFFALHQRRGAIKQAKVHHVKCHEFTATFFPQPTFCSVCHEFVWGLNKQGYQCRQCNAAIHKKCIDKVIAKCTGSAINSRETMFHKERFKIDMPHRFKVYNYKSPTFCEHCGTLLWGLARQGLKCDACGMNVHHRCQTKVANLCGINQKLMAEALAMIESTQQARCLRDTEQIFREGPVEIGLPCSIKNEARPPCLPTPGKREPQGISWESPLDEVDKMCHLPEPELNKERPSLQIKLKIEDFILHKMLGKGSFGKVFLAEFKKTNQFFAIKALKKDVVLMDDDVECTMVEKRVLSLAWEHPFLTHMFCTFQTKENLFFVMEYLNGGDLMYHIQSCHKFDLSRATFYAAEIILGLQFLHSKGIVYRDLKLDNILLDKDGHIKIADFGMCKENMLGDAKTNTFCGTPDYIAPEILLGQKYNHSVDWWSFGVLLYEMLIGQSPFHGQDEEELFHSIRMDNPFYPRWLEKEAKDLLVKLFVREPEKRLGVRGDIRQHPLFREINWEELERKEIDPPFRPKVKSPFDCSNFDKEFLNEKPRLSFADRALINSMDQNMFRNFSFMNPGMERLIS

Compound: O=C1NC(=O)C2=C1c1cn(c3ncccc13)CCOCCOCCOCCOCCOCCn1cc2c2cccnc21
pIC50 [5]: < 5.00

Compound: O=C1NC(=O)C2=C1c1cn(c3ccccc13)CCOCCOCCOCCOCCn1cc2c2ccccc21
pIC50 [5]: 5.48

Compound: CN1C(=O)C2=C(C1=O)c1cn(c3ccccc13)CCOCCOCCOCCn1cc2c2ccccc21
inhibition [11]: 54%

Compound: O=C1NC(=O)C2=C1c1cn(c3ccccc13)CCOCCOCCOCCn1cc2c2ccccc21 [INDOLYLYLMALEIMIDE 2]
pIC50 [1]: < 5.00
pIC50 [3]: 5.90
pIC50 [4]: 6.00
pIC50 [5]: 5.92
pIC50 [6]: 7.07
pIC50 [7]: 8.22
pIC50 [8]: < 5.00
pIC50 [9]: 7.19
pIC50 [10]: 5.84

Compound: O=C1NC(=O)C2=C1c1cn(c3ncccc13)CCOCCOCCn1cc2c2cccnc21
pIC50 [5]: < 5.00

Compound: O=C1NC(=O)C2=C1c1cn(c3ccccc13)CCOCCOCCOCCOCCOCCn1cc2c2ccccc21
pIC50 [5]: 5.29

Other lines, results leading:

pIC50 [1]: < 5.00
IC50 [2]: > 10000 nM
pIC50 [3]: 5.35
pIC50 [4]: 5.61
pIC50 [5]: 5.87
pIC50 [6]: 6.17
pIC50 [7]: 7.34
pIC50 [8]: < 5.00
pIC50 [9]: 6.08
pIC50 [10]: 5.45
Compound: O=C1NC(=O)C2=C1c1cn(c3ccccc13)CCOCCOCCOCCn1cc2c2cccnc21 [INDOLYLYLMALEIMIDE 1]

inhibition [11]: 51%
Compound: CN1C(=O)C2=C(C1=O)c1cn(c3ncccc13)CCOCCOCCn1cc2c2ccccc21

pIC50 [5]: 5.56
Compound: O=C1NC(=O)C2=C1c1cn(c3ccccc13)CCOCCOCCn1cc2c2ccccc21

pIC50 [5]: 5.57
Compound: O=C1NC(=O)C2=C1c1cn(c3ccccc13)CCOCCOCCn1cc2c2cccnc21
